Assay results taken from article PMC3327328 (Molecular Biology of the Cell, 2012).
Read-outs that look alike come from different tables or passages of the source. Square brackets hold non-standard residues; d marks the D form. Ends that are not written are not given here. Peptide text beside a SMILES is read from it. pT = C[C@@H](OP(=O)(O)O)[C@H](N)C(=O)O

Tests used:
[1] = molecular target: human Survivin (hs wt, class A) (Homo sapiens, UniProt O15392); test: ITC binding of histone H3 peptides to human Survivin wild type
human Survivin K62A [2] = molecular target: human Survivin K62A (Homo sapiens, UniProt O15392, K62A); test: ITC binding of histone H3 peptides to human Survivin K62A
Procedure, shortened: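 ITC at pH 7.8 with recombinant human Survivin K62A (bacterially expressed, His tag thrombin-cleaved, gel-filtered) binding H3T3ph(1-4) and unmodified H3(1-4) peptides. Syringe peptide 1.2 mM, cell protein 0.1 mM, sixteen injections 180 s apart. Kd from a single-binding-site model with stoichiometry, ΔH and Ka variable. Baseline offset corrects for heats of dilution.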

[3] = molecular target: human Survivin K62A (human) (UniProt O15392); test: ITC
[4] = molecular target: human Survivin H80A (human) (UniProt O15392); test: ITC
human Survivin H80R = human Survivin H80R (Homo sapiens, UniProt O15392, H80R); test: ITC binding of histone H3 peptides to human Survivin H80R; conditions: pH 6.8, 25°C, HEPES:citric acid:Ches, 10 mM β-mercaptoethanol, single-site model, n/b = no binding
Procedure, shortened: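 Mutant human Survivin from bacteria, Ni2+-resin purified, octahistidine tag removed by thrombin, then Superdex200. ITC at pH 6.8 in citric acid–Ches–HEPES buffer, 25°C. 1.2 mM histone H3 tail peptide titrated into 0.1 mM protein over sixteen injections 180 s apart. Kd from a single-site fit with stoichiometry, ΔH and Ka variable, using a baseline offset for dilution heats.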

[5] = molecular target: X. laevis class B Survivin (xl wt, xSurvivin-B) (Xenopus laevis, UniProt Q8JGN5); test: ITC binding of histone H3 peptides to Xenopus Survivin class B wild type; conditions: pH 8.2, 25°C, HEPES:citric acid:Ches, 10 mM β-mercaptoethanol, single-site model, n/b = no binding
[6] = molecular target: human Survivin wild type (human) (UniProt O15392); test: ITC
human Survivin wild type [7] = molecular target: T1, human Survivin wild type (human, UniProt O15392 1-142); test: ITC
human Survivin wild type [8] = molecular target: T1, human Survivin wild type; test: ITC; remark: listed apart in the source
human Survivin wild type [9] = molecular target: T1, human Survivin wild type; test: ITC; remark: listed apart in the source
[10] = molecular target: T2, Xenopus laevis class B Survivin R89H (X. laevis, UniProt Q8JGN5 1-160, R89H); test: ITC
human Survivin wild type [11] = molecular target: T1, human Survivin wild type; test: ITC; remark: listed apart in the source
[12] = molecular target: T2, Xenopus laevis class B Survivin R89H; test: ITC; remark: listed apart in the source
human Survivin wild type [13] = molecular target: T1, human Survivin wild type; test: ITC; remark: listed apart in the source
human Survivin wild type [14] = molecular target: T1, human Survivin wild type; test: ITC; remark: listed apart in the source
human Survivin wild type [15] = molecular target: T1, human Survivin wild type; test: ITC; remark: listed apart in the source
human Survivin K62A [16] = molecular target: human Survivin K62A (human, UniProt O15392 1-142, K62A); test: crystal structure
Sequence of human Survivin K62A (human, UniProt O15392 1-142, K62A) (O15392 whole entry K62A): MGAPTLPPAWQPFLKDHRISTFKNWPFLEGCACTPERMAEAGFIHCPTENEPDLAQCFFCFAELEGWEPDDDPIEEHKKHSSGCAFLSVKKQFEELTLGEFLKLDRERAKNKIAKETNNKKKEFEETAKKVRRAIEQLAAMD

Sequence of human Survivin K62A (human) (O15392 whole entry K62A): as above
Sequence of human Survivin H80A (human) (O15392 whole entry H80A): as the sequence (O15392 whole entry K62A) above, with A62K, H80A counted along it
T2 sequence (Q8JGN5 whole entry R89H): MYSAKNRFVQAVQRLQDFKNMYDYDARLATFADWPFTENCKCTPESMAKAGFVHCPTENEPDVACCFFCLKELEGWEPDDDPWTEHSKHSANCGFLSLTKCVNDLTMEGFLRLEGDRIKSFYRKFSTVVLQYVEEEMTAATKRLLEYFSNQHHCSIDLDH
T1 sequence (O15392 whole entry): as the sequence (O15392 whole entry K62A) above, with A62K counted along it
Sequence of human Survivin wild type (human) (O15392 whole entry): as the sequence (O15392 whole entry K62A) above, with A62K counted along it
Sequence of human Survivin H80R (O15392 whole entry H80R): as the sequence (O15392 whole entry K62A) above, with A62K, H80R counted along it
Sequence of human Survivin K62A (Homo sapiens, UniProt O15392, K62A) (O15392 whole entry K62A): as the sequence (O15392 whole entry K62A) above
Sequence of X. laevis class B Survivin (xl wt, xSurvivin-B) (Q8JGN5 whole entry): as the sequence (Q8JGN5 whole entry R89H) above, with H89R counted along it
Sequence of human Survivin (hs wt, class A) (O15392 whole entry): as the sequence (O15392 whole entry K62A) above, with A62K counted along it

Molecule: C[C@H](N)C(=O)N[C@@H](CCCNC(=N)N)C(=O)N[C@H](C(=O)N[C@@H](CCCCN)C(=O)O)[C@@H](C)O [H3T3(1-4)] (H-ARTK-OH)
- Kd [1]: 60.6 ± 4 µM
- Kd (human Survivin K62A [2]): 31.3 ± 2 µM

Molecule: histone H3 N-terminal peptide ARTK, unmodified
- Kd [3]: 31.3 µM
- dH [3]: -4.61 kcal/mol
- stoichiometry N [3]: 1.22
- Kd [4]: 236 µM
- dH [4]: -3.3 kcal/mol
- stoichiometry N [4]: 0.99

Molecule: C[C@H](N)C(=O)N[C@@H](CCCNC(=N)N)C(=O)N[C@H](C(=O)N[C@@H](CCCCN)C(=O)N[C@@H](CCC(N)=O)C(=O)N[C@H](C(=O)N[C@@H](C)C(=O)N[C@@H](CCCNC(=N)N)C(=O)N[C@@H](CCCCN)C(=O)N[C@@H](CO)C(=O)N[C@H](C(=O)NCC(=O)O)[C@@H](C)O)[C@@H](C)O)[C@@H](C)O [H3T3(1-12)]
- Kd (dissociation constant) (human Survivin H80R): n/b
- Kd (dissociation constant) [5]: n/b

Molecule: ARTK [histone H3 N-terminal peptide ARTK, unmodified]
- Kd [6]: 60.6 µM
- dH [6]: -3.16 kcal/mol
- stoichiometry N [6]: 1.27

Molecule: AR[pT]K [histone H3 N-terminal peptide ARTphK, phosphorylated on T3]
- Kd [6]: 61.7 µM
- dH [6]: -2.12 kcal/mol
- stoichiometry N [6]: 1.05

Molecule: AR[pT]KQTARKSTG [histone H3 N-terminal peptide ARTphKQTARKSTG, phosphorylated on T3]
- dH (human Survivin wild type [7]): -6.85 ± 0.02 kcal/mol
- stoichiometry N (human Survivin wild type [7]): 1.01 ± 0.002
- dH (human Survivin wild type [8]): -4.13 ± 0.22 kcal/mol
- stoichiometry N (human Survivin wild type [8]): 1.23 ± 0.02
- dH (human Survivin wild type [9]): -0.67 ± 0.05 kcal/mol
- stoichiometry N (human Survivin wild type [9]): 1.35 ± 0.06
- dH [10]: -0.87 ± 0.015 kcal/mol
- stoichiometry N [10]: 1.04 ± 0.01
- dH (human Survivin wild type [11]): -5.64 ± 0.02 kcal/mol
- stoichiometry N (human Survivin wild type [11]): 1.13 ± 0.001
- dH [12]: -4.57 ± 0.04 kcal/mol
- stoichiometry N [12]: 1.09 ± 0.004
- dH (human Survivin wild type [13]): -4.72 ± 0.06 kcal/mol
- stoichiometry N (human Survivin wild type [13]): 1.2 ± 0.01
- dH (human Survivin wild type [14]): -4.88 ± 0.03 kcal/mol
- stoichiometry N (human Survivin wild type [14]): 1.03 ± 0.002
- dH (human Survivin wild type [15]): -4.65 ± 0.05 kcal/mol
- stoichiometry N (human Survivin wild type [15]): 1.12 ± 0.01

Molecule: ARTKQTARKSTG [histone H3 N-terminal peptide ARTKQTARKSTG, unmodified]
- Kd (human Survivin wild type [7]): 21.4 ± 3.2 µM
- dH (human Survivin wild type [7]): -4.32 ± 0.23 kcal/mol
- stoichiometry N (human Survivin wild type [7]): 1.37 ± 0.04
- Kd (human Survivin wild type [8]): 30.2 ± 1.2 µM
- dH (human Survivin wild type [8]): -3.43 ± 0.05 kcal/mol
- stoichiometry N (human Survivin wild type [8]): 1.32 ± 0.01
- Kd (human Survivin wild type [9]): 21 ± 1.8 µM
- dH (human Survivin wild type [9]): -1.89 ± 0.04 kcal/mol
- stoichiometry N (human Survivin wild type [9]): 1.56 ± 0.02
- Kd [10]: 12.9 ± 1.4 µM
- dH [10]: -2.72 ± 0.06 kcal/mol
- stoichiometry N [10]: 1.34 ± 0.02
- binding result (human Survivin K62A [16]): binds
- Kd (human Survivin wild type [11]): 11.8 ± 1 µM
- dH (human Survivin wild type [11]): -2.49 ± 0.06 kcal/mol
- stoichiometry N (human Survivin wild type [11]): 1.26 ± 0.01
- Kd [12]: 5.21 ± 0.39 µM
- dH [12]: -2.69 ± 0.04 kcal/mol
- stoichiometry N [12]: 1.15 ± 0.01
- Kd (human Survivin wild type [13]): 17.1 ± 0.8 µM
- dH (human Survivin wild type [13]): -3.32 ± 0.05 kcal/mol
- stoichiometry N (human Survivin wild type [13]): 1.33 ± 0.01
- Kd (human Survivin wild type [14]): 9.67 ± 0.31 µM
- dH (human Survivin wild type [14]): -2.79 ± 0.02 kcal/mol
- stoichiometry N (human Survivin wild type [14]): 1.29 ± 0.01
- Kd (human Survivin wild type [15]): 13.3 ± 0.7 µM
- dH (human Survivin wild type [15]): -3.21 ± 0.05 kcal/mol
- stoichiometry N (human Survivin wild type [15]): 1.36 ± 0.01
